The list is not random: actives were taken first. Their share in the collection is about 4.3%.
CR mimetic SO: yeast age-related superoxide inhibition as caloric restriction mimetic; S. cerevisiae aged cells, superoxide DHE fluorescence; hits give low values; superoxide response (% of plate mean), % at 10 µM; 330,000 compounds, 0.18% hits;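 active = superoxide response under a set limit, about three screen SD below normal, cut at about 65% in these data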;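 also: yeast aged for seven days with compound at 30 °C before DHE staining; 100% = average MFI of all compound-treated wells on the plate with controls excluded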
SMARCA2 act: SMARCA2 function activation, primary screen | activation, % at 9.1 µM | 370,000 compounds, 1% hits | AID 652017 | MG213 cells, MMTV-luciferase reporter, dexamethasone, overnight; in the data active = activation above about 7.8%;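 also: 0% = vehicle wells and 100% = reference activator wells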
SR-BI DiI inh: mouse SR-BI HDL lipid transfer inhibition | ldlA[mSR-BI] CHO cells, DiI-HDL uptake fluorescence, 3 h | AID 488896 | 320,000 compounds, 0.96% hits | inhibition, % at 12.5 µM;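 active = mean replicate inhibition of at least 70% and a set share of replicates each scoring 70 or more; inconclusive = meets just one of the two criteria; inactive = fails both criteria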;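 also: 0% = median of neutral control wells and 100% = median of positive control wells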
Hep lipid drop: hepatic lipid droplet formation modulation; AML12 mouse hepatocytes, oleate lipid droplets, BODIPY imaging; inhibition, % at 6.5 µM; 240,000 compounds, 0.4% hits; AID 1656;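 active = lipid droplet intensity inhibited by at least 50%, with more than 500 cells counted; inconclusive = wells with under 300 cells, treated as cytotoxic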
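Assay system: AML12 hepatocytes (mouse); Probe or stimulus: oleic acid at 100 µM to induce lipid droplet formation; Dosing: compound at 6.5 µM only; Schedule: compound with oleate, overnight; Detection: fluorescence imaging, 20x objective, two fields per well; Measure: % inhibition of lipid droplet signal.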
AHR act: activators of human aryl hydrocarbon receptor. 320,000 compounds, 2.5% hits. AHR-responsive luciferase reporter cells, luminescence. AID 2796. activation, % at 5 µM; in the data active = activation above about 47%;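 also: 0% = vehicle wells and 100% = reference agonist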
Target sequence (P35869 whole entry, looked up): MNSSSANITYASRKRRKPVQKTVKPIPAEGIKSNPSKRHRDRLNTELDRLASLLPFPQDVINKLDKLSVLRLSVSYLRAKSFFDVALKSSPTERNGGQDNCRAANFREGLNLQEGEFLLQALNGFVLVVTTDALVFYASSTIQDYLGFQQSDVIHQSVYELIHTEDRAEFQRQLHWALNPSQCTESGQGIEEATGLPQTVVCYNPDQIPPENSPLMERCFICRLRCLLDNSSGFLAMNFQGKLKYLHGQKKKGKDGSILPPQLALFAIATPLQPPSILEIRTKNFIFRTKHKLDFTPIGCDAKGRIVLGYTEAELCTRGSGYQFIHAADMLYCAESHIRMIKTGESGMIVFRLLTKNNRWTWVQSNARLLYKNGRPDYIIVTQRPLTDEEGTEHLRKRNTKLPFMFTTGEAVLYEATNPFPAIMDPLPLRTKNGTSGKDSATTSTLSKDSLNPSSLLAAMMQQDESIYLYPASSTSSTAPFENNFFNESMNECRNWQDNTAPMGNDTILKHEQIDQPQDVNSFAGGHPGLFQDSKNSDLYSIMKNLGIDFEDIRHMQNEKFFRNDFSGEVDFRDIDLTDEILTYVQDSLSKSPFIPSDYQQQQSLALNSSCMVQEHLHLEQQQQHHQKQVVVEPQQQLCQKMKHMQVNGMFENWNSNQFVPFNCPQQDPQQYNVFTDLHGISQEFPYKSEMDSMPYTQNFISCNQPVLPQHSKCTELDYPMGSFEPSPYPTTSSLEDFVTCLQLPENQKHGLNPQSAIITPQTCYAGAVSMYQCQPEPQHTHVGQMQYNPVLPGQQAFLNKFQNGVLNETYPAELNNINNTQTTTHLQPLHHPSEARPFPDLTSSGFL
SR-BI uptake up: SR-BI HDL lipid transfer activation | CHO ldlA[mSR-BI] cells, DiI-HDL uptake fluorescence, 3 h; 100 = double the neutral-control signal | activation, % at 12.5 µM | 320,000 compounds, 0.096% hits;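 active = mean replicate activation of at least 60% and every replicate at or above 60%; inconclusive = mean or all-replicate condition met, but not both; inactive = mean below 60% and not all replicates reaching 60%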;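 also: 0% = median plate neutral-control signal and 100% = twice that signal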
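material = CHO ldlA[mSR-BI] cells | medium = Ham's F12 with 0.5% BSA, HEPES 25 mM, pH 7.4 | reagent = fluorescent DiI-HDL, 10 µg/mL final | compound dosing = single-point compound dose | incubation = 3 h, 37 °C | measured by = bottom-read fluorescence, 550/595 nm | measure = HDL uptake via cellular fluorescence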
Active calls of the source: *; ? = inconclusive; · = not tested or not shown.

SMILES	CR mimetic SO	SMARCA2 act	SR-BI DiI inh	Hep lipid drop	AHR act	SR-BI uptake up
O=C(CSc1ccc(-c2ccc(F)cc2)nn1)NCCc1ccccc1	140	2	-3	-1	1	3
CCOC(=O)CC[C@@H]1CC[C@]2(CCCN(S(=O)(=O)c3ccccc3)C2)O1	·	-3	·	·	·	·
CCC(=O)Oc1ccc(C(=O)Nc2cccc(C(=O)NCC(C)C)c2)cc1	108	-4	39	36	8	-39
O=C(NCCO)c1cccc2c1-c1ccccc1C2=O	125	-2	5	-14	0	-5
COc1cc(NC(=O)c2ccco2)c(C(=O)OCC(=O)c2c[nH]c3ccccc23)cc1OC	84	0	43	8	55*	-43
O=c1oc2ccccc2n1CSc1nc2ccccc2s1	108	5	17	·	61*	-17
CC(=O)c1c(C)[nH]c(C(=O)OC(C)C(=O)Nc2ccc(C)c(S(=O)(=O)N3CCOCC3)c2)c1C (configuration not stated)	129	1	20	·	0	-20
COc1ccc(C)cc1-n1c(SCC(=O)NCC2CCCO2)nc2c([nH]c3ccccc32)c1=O (configuration not stated)	105	0	-1	-19	67*	1
COc1ccccc1C(=O)n1ccc2ccc(-c3ccc4ccn(Cc5ccccc5)c4c3)cc21	·	-3	·	·	·	·
CC1(C)CC(=O)N(CC(=O)N2CCN(c3cccc(Cl)c3Cl)CC2)c2ccccc2S1(=O)=O	·	-5	·	·	·	·
c1ccc(-n2nnc(-c3nccs3)n2)cc1	95	6	-3	·	54*	3
CCCCCc1cccc2[nH]cc(-c3ccccc3)c12	·	-1	·	·	·	·
CCN(CC(O)Cn1c2ccccc2c2ccccc21)S(=O)(=O)c1ccc(C)cc1 (configuration not stated)	110	-2	34	9	23	-34
O=C(c1ccccc1)c1c2c(cc3sc4ccccc4[n+]13)-c1cccc3cccc-2c13	117	-6	4	-67	54*	-4
COc1ccc(C(=O)Nc2ccc(C)c(S(=O)(=O)N3CCCCCC3)c2)cc1	113	-3	81*	-11	2	-81
COc1ccc(OC)c2[nH]c(C(=O)N/N=C/c3ccccc3O)cc12	95	-4	124*	·	14	-124
CC(=O)Nc1ccc(-c2csc(Nc3cc(C)ccn3)n2)cc1	96	-1	49	7	-2	-49
CC1Cc2ccccc2N1C(=O)Cn1c(=O)oc2cc(S(=O)(=O)N3CCCCC3)ccc21 (configuration not stated)	109	-3	80*	·	-1	-80
CSc1nnc(-c2cc3c(s2)-c2ccccc2CC3)o1	88	4	23	8	66*	-23
CN1CCCCC(NC(=O)c2ccc(F)c(F)c2)C1=O (configuration not stated)	·	1	·	·	·	·
CC1CCCCC1N(C(=O)c1cc(C2CC2)on1)C1CCCCC1 (configuration not stated)	·	-2	·	·	·	·
Cc1cc(C)nc(NC2=NCC(=O)N2c2cccc(Cl)c2)n1	100	-2	-27	-18	65*	27
O=C(NCc1cccnc1)c1cc(Cl)ccc1[N+](=O)[O-]	118	1	-8	14	74*	8
Cc1[nH]n(-c2ccccc2)c(=O)c1N=Nc1ccccc1	104	2	29	54*	24	-29
Cc1ccc(-c2c(C(=O)NC3CCCC3)oc(=O)c3ccccc23)cc1	·	-4	·	·	·	·
SMILES	CR mimetic SO	SMARCA2 act	SR-BI DiI inh	Hep lipid drop	AHR act	SR-BI uptake up
CCOC(=O)c1c(-c2cccc([N+](=O)[O-])c2)csc1N	114	1	20	8	8	-20
Cc1c(-c2ccccc2)nnn1-c1ccc(F)c(Cl)c1	·	0	·	·	·	·
COc1ccc([N+](=O)[O-])cc1NC(=O)Nc1cccc(Cl)c1	90	-2	83*	-1	5	-83
CCC(=O)NC1=C(Cl)C(=O)C(NC(=O)CC)=C(Cl)C1=O	·	8.6*	61	-2	·	-61
CCOC(=O)c1csc(N)c1-c1ccc([N+](=O)[O-])cc1	96	-5	-69	-6	10	69*
COCCN1Cc2cc(C(=O)OC)c3c(c2C1=O)c1ccccc1n3S(=O)(=O)c1ccc(OC)cc1	·	-1	·	·	·	·
O=C(c1ccccc1)c1c[nH]c2ccccc12	98	0	-20	-23	·	20
CC(=O)Nc1ccc(S(=O)(=O)N2CCN(S(=O)(=O)N3CCCCCC3)CC2)cc1	111	-1	8	6	-1	-8
C=CCN(c1ccccc1)S(=O)(=O)c1cccc(C(=O)NNC(=O)c2ccccc2O)c1	106	-1	87*	·	6	-87
CCS(=O)(=O)Nc1cccc(-c2nc3cccnc3s2)c1	114	-1	23	-3	76*	-23
COc1cc(C2CC=C(C(=O)O)C(c3ccccc3F)N2S(=O)(=O)c2ccc(C)cc2)cc(OC)c1OC (configuration not stated)	·	-4	·	·	·	·
CCc1nnc(NC(=O)c2sc3nc4c(cc3c2N)CCCCCC4)s1	109	-2	-2	13	50*	2
COCCCN1C(=O)[C@H](CC(=O)N2CCCCC2)[C@]2(C(=O)OC)CCCCC=C12	·	2	·	·	·	·
COC(=O)[C@]12C[C@H](CC(=O)N3CCOCC3)C(=O)N(Cc3ccc(Cl)cc3Cl)C1=C[C@H](C(C)(C)C)O[C@@H]2C	·	-4	·	·	·	·
CCOc1ncccc1C(=O)N=c1sccn1C	90	-3	-15	4	60*	15
COc1cc2nc(C3CCC3)nc(N3CCN(c4ccccn4)CC3)c2cc1OC	105	·	43	26	-3	-43
S=C1Cc2ccccc2N1	·	-1	97*	3	·	-97
CC1CCN(Cc2c(C(=O)N/N=C/c3cc(Br)ccc3O)nnn2-c2nonc2N)CC1	100	-1	103*	-153	5	-103
O=C(Nc1nc(-c2ccccc2)cs1)c1ccc(N2CCOCC2)c([N+](=O)[O-])c1	92	·	79*	20	-5	-79
CCN1N=C(c2ccccc2)Cn2c1nc1ccccc12	101	1	-1	12	67*	1
COc1ccc(/C=N/n2cc(-c3ccccc3)nc2N)cc1	95	·	-12	-2	68*	12
O=C(CN1C(=O)c2cccc3cccc1c23)Nc1cccnc1	89	-1	7	3	54*	-7
